Source: ChEMBL document CHEMBL1131423, “N-(2-Benzoylphenyl)-L-tyrosine PPARgamma agonists. 2. Structure-activity relationship and optimization of the phenyl alkyl ether moiety” (J Med Chem, 1998)
In brackets after ≈: the same amount, converted by molar mass. Activity calls are given as the source filed them. The rule behind the calls is not given here.

Assays:
[1] = biological target: T1, Peroxisome proliferator-activated receptor gamma (Homo sapiens) (UniProt P37231); assay: Compound was tested in vitro for inhibiting the 50% binding of Peroxisome proliferator activated receptor gamma; IA = Inactive
T1 sequence (whole entry): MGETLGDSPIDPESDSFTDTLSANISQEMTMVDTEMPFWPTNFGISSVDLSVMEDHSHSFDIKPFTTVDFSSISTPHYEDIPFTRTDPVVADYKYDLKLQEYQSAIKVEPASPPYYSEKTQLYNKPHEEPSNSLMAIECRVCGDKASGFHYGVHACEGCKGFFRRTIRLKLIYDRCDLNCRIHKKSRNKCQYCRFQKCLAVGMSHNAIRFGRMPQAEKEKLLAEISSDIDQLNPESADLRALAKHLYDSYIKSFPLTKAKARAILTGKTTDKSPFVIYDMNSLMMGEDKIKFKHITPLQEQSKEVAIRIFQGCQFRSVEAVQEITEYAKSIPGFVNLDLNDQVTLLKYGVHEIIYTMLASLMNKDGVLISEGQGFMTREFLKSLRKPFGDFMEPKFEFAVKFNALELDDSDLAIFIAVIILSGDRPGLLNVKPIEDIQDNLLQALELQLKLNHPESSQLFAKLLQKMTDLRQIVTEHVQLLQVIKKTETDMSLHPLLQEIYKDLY
How it was run: (§1)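 Competitive radioligand binding to PPARγ with [3H]BRL 49653 as the radioligand. […] It is converted to an apparent Ki by Ki = IC50/(1 + [L]/Kd), and results are given as pKi.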

[2] = The solubility determined by equilibrating an excess of solid material in 500 microL of pH 7.4 phosphate buffer; format: ADME; settings: read-out: S
How it was run: (§2)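 Samples are filtered (0.22 µm) and diluted in water/acetonitrile 60:40. The dissolved concentration is measured by reversed-phase HPLC on a phenyl column with 0.05% TFA water/acetonitrile (60:40), 1 mL/min, and UV detection at each compound's maximum. Results are in mg/mL.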

[3] = The solubility determined by equilibrating an excess of solid material in 500 microL of simulated gastric fluid; format: ADME; settings: read-out: S; how it was run: as §2
[4] = biological target: T1, Peroxisome proliferator-activated receptor gamma (Homo sapiens); assay: Inhibition of Peroxisome proliferator activated receptor gamma; how it was run: as §1
[5] = biological target: T2, Peroxisome proliferator-activated receptor alpha (Homo sapiens, UniProt Q07869); assay: Tested in vitro for inhibiting the 50% binding of Peroxisome proliferator activated receptor alpha
T2 sequence (Q07869 whole entry): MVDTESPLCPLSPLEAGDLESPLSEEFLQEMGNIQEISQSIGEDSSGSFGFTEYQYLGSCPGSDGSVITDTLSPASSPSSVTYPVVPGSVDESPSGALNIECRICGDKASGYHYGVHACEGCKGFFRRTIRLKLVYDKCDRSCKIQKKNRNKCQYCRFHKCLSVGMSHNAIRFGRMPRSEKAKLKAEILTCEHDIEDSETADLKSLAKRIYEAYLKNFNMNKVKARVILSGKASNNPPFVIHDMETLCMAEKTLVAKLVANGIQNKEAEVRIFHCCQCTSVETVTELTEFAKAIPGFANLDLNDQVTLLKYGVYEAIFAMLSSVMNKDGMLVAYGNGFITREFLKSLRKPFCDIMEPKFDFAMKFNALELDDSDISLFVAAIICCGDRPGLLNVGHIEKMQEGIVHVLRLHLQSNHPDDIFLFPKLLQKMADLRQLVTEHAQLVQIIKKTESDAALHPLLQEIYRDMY

[6] = biological target: T2, Peroxisome proliferator-activated receptor alpha; assay: In vitro transactivation of Peroxisome proliferator activated receptor alpha.; format: functional
[7] = biological target: T3, Peroxisome proliferator-activated receptor gamma (Homo sapiens, UniProt P37231); assay: Inhibition by 50% of in vitro binding to Peroxisome proliferator activated receptor gamma
T3 sequence (P37231 whole entry): T1 sequence (whole entry)

[8] = biological target: T4, Peroxisome proliferator-activated receptor alpha (Homo sapiens) (UniProt Q07869); assay: Compound was tested in vitro for inhibiting the 50% binding of Peroxisome proliferator activated receptor alpha; IA = 'inactive'
T4 sequence (whole entry): T2 sequence (Q07869 whole entry)

| Log Ki [4] | Ki [5] [nM] | EC50 [6] [nM] | other results | SMILES |
| --- | --- | --- | --- | --- |
| – | – | – | Log Ki [1]: inactive | CCOc1ccc(COc2ccc(C[C@H](Nc3ccccc3C(=O)c3ccccc3)C(=O)O)cc2)cc1 |
| – | – | – | solubility thermodynamic [2]: < 1 µg/mL; solubility thermodynamic [3]: < 1 µg/mL | Cc1oc(-c2ccccc2)nc1CCOc1ccc(C[C@H](Nc2ccccc2C(=O)c2ccccc2)C(=O)O)cc1 [FARGLITAZAR] |
| inactive | – | – | – | O=C(c1ccccc1)c1ccccc1N[C@@H](Cc1ccc(O)cc1)C(=O)O |
| – | – | – | Log Ki [1]: inactive | Cc1ccc(C)c(COc2ccc(C[C@H](Nc3ccccc3C(=O)c3ccccc3)C(=O)O)cc2)c1 |
| inactive | – | – | – | Cc1nc(COc2ccc(C[C@H](Nc3ccccc3C(=O)c3ccccc3)C(=O)O)cc2)n2nc(Cl)ccc12 |
| – | 178 | 1820 | – | Cc1cc(-c2nc(CCOc3ccc(C[C@H](Nc4ccccc4C(=O)c4ccccc4)C(=O)O)cc3)c(C)s2)no1 |
| – | 138 | > 10000 | solubility thermodynamic [2]: 4 µg/mL (≈ 7.33 µM); solubility thermodynamic [3]: < 1 µg/mL | Cn1cc(-c2ccccc2)nc1CCOc1ccc(C[C@H](Nc2ccccc2C(=O)c2ccccc2)C(=O)O)cc1 |
| – | > 3020 | > 10000 | solubility thermodynamic [2]: 25 µg/mL (≈ 43.8 µM); solubility thermodynamic [3]: > 10000 µg/mL | Cc1sc(N2CCNCC2)nc1CCOc1ccc(C[C@H](Nc2ccccc2C(=O)c2ccccc2)C(=O)O)cc1 |
| inactive | – | – | – | O=C(c1ccccc1)c1ccccc1N[C@@H](Cc1ccc(OCC2COC(C3CCCCC3)O2)cc1)C(=O)O (some centres not stated) |
| inactive | – | – | – | COc1cc(COc2ccc(C[C@H](Nc3ccccc3C(=O)c3ccccc3)C(=O)O)cc2)cc(Br)c1OC |
| – | – | – | Ki [7]: 1620 nM | O=C(c1ccccc1)c1ccccc1N[C@@H](Cc1ccc(OC2CCN2C(c2ccccc2)c2ccccc2)cc1)C(=O)O (some centres not stated) |
| inactive | – | – | – | CN(CCOc1ccc(C[C@H](Nc2ccccc2C(=O)c2ccccc2)C(=O)O)cc1)Cc1cccs1 |
| – | – | – | Ki [7]: 955 nM | COc1ccccc1C(=O)N1CCC[C@H]1COc1ccc(C[C@H](Nc2ccccc2C(=O)c2ccccc2)C(=O)O)cc1 |
| – | > 3020 | > 10000 | – | Cc1oc(N2CCCCC2)nc1CCOc1ccc(C[C@H](Nc2ccccc2C(=O)c2ccccc2)C(=O)O)cc1 |
| – | 407 | > 10000 | – | Cc1cc(CCOc2ccc(C[C@H](Nc3ccccc3C(=O)c3ccccc3)C(=O)O)cc2)nn1-c1ccccc1 |
| – | > 3020 | > 10000 | – | Cc1sc(N2CCN(C(=O)OC(C)(C)C)CC2)nc1CCOc1ccc(C[C@H](Nc2ccccc2C(=O)c2ccccc2)C(=O)O)cc1 |
| inactive | – | – | – | COc1ccc(COc2ccc(C[C@H](Nc3ccccc3C(=O)c3ccccc3)C(=O)O)cc2)cc1Br |
| – | – | – | Log Ki [1]: inactive | COc1ccc(COc2ccc(C[C@H](Nc3ccccc3C(=O)c3ccccc3)C(=O)O)cc2)cc1 |
| – | 45.7 | 575 | – | Cc1ccc(-c2nc(CCOc3ccc(C[C@H](Nc4ccccc4C(=O)c4ccccc4)C(=O)O)cc3)c(C)o2)s1 |
| – | – | – | Ki [7]: 794 nM | COC(COc1ccc(C[C@H](Nc2ccccc2C(=O)c2ccccc2)C(=O)O)cc1)c1ccccc1 (some centres not stated) |
| inactive | – | – | – | Cc1cc(C)c(C)c(COc2ccc(C[C@H](Nc3ccccc3C(=O)c3ccccc3)C(=O)O)cc2)c1C |
| inactive | – | – | – | COc1ccc(COc2ccc(C[C@H](Nc3ccccc3C(=O)c3ccccc3)C(=O)O)cc2)nc1OC |
| inactive | – | – | – | Cc1ccc[n+]2c1=NC(c1ccccc1)C=2COc1ccc(C[C@H](Nc2ccccc2C(=O)c2ccccc2)C(=O)O)cc1 (some centres not stated) |
| inactive | – | – | – | COc1cc(OC)c(OC)cc1COc1ccc(C[C@H](Nc2ccccc2C(=O)c2ccccc2)C(=O)O)cc1 |
| – | > 3020 | 6460 | solubility thermodynamic [2]: 10 µg/mL (≈ 17.1 µM); solubility thermodynamic [3]: > 6000 µg/mL | Cc1sc(N2CCN(C)CC2)nc1CCOc1ccc(C[C@H](Nc2ccccc2C(=O)c2ccccc2)C(=O)O)cc1 |

| Log Ki [4] | Ki [5] [nM] | EC50 [6] [nM] | other results | SMILES |
| --- | --- | --- | --- | --- |
| – | > 3020 | > 10000 | solubility thermodynamic [2]: 846 µg/mL (≈ 1540 µM); solubility thermodynamic [3]: 5 µg/mL (≈ 9.13 µM) | Cc1oc(-c2ccncc2)nc1CCOc1ccc(C[C@H](Nc2ccccc2C(=O)c2ccccc2)C(=O)O)cc1 |
| – | 107 | 389 | – | COc1ccc(-c2nc(CCOc3ccc(C[C@H](Nc4ccccc4C(=O)c4ccccc4)C(=O)O)cc3)c(C)o2)cc1 |
| – | 1910 | > 10000 | solubility thermodynamic [2]: 180 µg/mL (≈ 315 µM); solubility thermodynamic [3]: 4 µg/mL (≈ 7 µM) | Cc1sc(N2CCOCC2)nc1CCOc1ccc(C[C@H](Nc2ccccc2C(=O)c2ccccc2)C(=O)O)cc1 |
| – | > 3020 | > 10000 | – | Cc1sc(-c2ccncc2)nc1CCOc1ccc(C[C@H](Nc2ccccc2C(=O)c2ccccc2)C(=O)O)cc1 |
| inactive | – | – | – | Cc1ccc2cc(COc3ccc(C[C@H](Nc4ccccc4C(=O)c4ccccc4)C(=O)O)cc3)ccc2n1 |
| – | > 3020 | > 10000 | – | Cc1sc(NCCCN(C)C)nc1CCOc1ccc(C[C@H](Nc2ccccc2C(=O)c2ccccc2)C(=O)O)cc1 |
| inactive | – | – | – | O=C(c1ccccc1)c1ccccc1N[C@@H](Cc1ccc(OCc2cnc3ccccc3c2)cc1)C(=O)O |
| – | – | – | Log Ki [8]: inactive | Cc1ncsc1CCOc1ccc(C[C@H](Nc2ccccc2C(=O)c2ccccc2)C(=O)O)cc1 |
| – | 56.2 | 257 | – | Cc1oc(-c2ccc(F)cc2)nc1CCOc1ccc(C[C@H](Nc2ccccc2C(=O)c2ccccc2)C(=O)O)cc1 |
| – | – | – | Log Ki [8]: inactive | CC(C)c1ccc(COc2ccc(C[C@H](Nc3ccccc3C(=O)c3ccccc3)C(=O)O)cc2)cc1 |
| – | 126 | 1050 | solubility thermodynamic [2]: 2 µg/mL (≈ 3.55 µM); solubility thermodynamic [3]: < 1 µg/mL | Cc1sc(-c2ccccc2)nc1CCOc1ccc(C[C@H](Nc2ccccc2C(=O)c2ccccc2)C(=O)O)cc1 |
| – | – | – | Log Ki [8]: inactive | O=C(c1ccccc1)c1ccccc1N[C@@H](Cc1ccc(OCCOc2ccc(Br)cc2)cc1)C(=O)O |
| inactive | – | – | – | COc1ccc(COc2ccc(C[C@H](Nc3ccccc3C(=O)c3ccccc3)C(=O)O)cc2)cc1OC |
| – | > 3020 | > 10000 | – | Cc1sc(N(C)C)nc1CCOc1ccc(C[C@H](Nc2ccccc2C(=O)c2ccccc2)C(=O)O)cc1 |
| – | – | – | Log Ki [1]: inactive | CN(C)C(=O)c1cccc(COc2ccc(C[C@H](Nc3ccccc3C(=O)c3ccccc3)C(=O)O)cc2)n1 |
| – | – | – | Log Ki [8]: inactive | O=C(c1ccccc1)c1ccccc1N[C@@H](Cc1ccc(OCCc2ccc(Cl)cc2)cc1)C(=O)O |
| – | – | – | Log Ki [1]: inactive | O=C(c1ccccc1)c1ccccc1N[C@@H](Cc1ccc(OCCc2cc(Br)no2)cc1)C(=O)O |
| – | 468 | 2750 | – | Cc1ccsc1-c1nc(CCOc2ccc(C[C@H](Nc3ccccc3C(=O)c3ccccc3)C(=O)O)cc2)c(C)o1 |
| inactive | – | – | – | Cc1ccc[n+]2c1=NC(C)C=2COc1ccc(C[C@H](Nc2ccccc2C(=O)c2ccccc2)C(=O)O)cc1 (some centres not stated) |
| inactive | – | – | – | C/C(=C\c1ccccc1)COc1ccc(C[C@H](Nc2ccccc2C(=O)c2ccccc2)C(=O)O)cc1 |
| – | > 3020 | > 10000 | solubility thermodynamic [2]: 4 µg/mL (≈ 7.32 µM); solubility thermodynamic [3]: 1 µg/mL (≈ 1.83 µM) | Cc1nc(-c2ccccc2)nn1CCOc1ccc(C[C@H](Nc2ccccc2C(=O)c2ccccc2)C(=O)O)cc1 |
| – | > 3020 | > 10000 | – | COCn1c(-c2ccccc2)nc(C)c1CCOc1ccc(C[C@H](Nc2ccccc2C(=O)c2ccccc2)C(=O)O)cc1 |
| – | > 3020 | > 10000 | – | Cc1[nH]c(-c2ccccc2)nc1CCOc1ccc(C[C@H](Nc2ccccc2C(=O)c2ccccc2)C(=O)O)cc1 |
| – | 1860 | > 10000 | solubility thermodynamic [2]: 210 µg/mL (≈ 375 µM); solubility thermodynamic [3]: 210 µg/mL (≈ 375 µM) | COCCNc1nc(CCOc2ccc(C[C@H](Nc3ccccc3C(=O)c3ccccc3)C(=O)O)cc2)c(C)s1 |
